What was measured:
Liver microsome [1] = test: Metabolic stability in human liver microsomes assessed as compound remaining at 10 uM after 30 mins; type: ADME; details: 0.5 h
Procedure, shortened: (§1)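 Compound at 10 µM was incubated for 30 min with liver microsomes (H = human, R = rat). Stability was expressed as percent of compound remaining.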

Liver microsome [2] = test: Metabolic stability in rat liver microsomes assessed as compound remaining at 10 uM after 30 mins; type: ADME; details: 0.5 h; procedure, shortened: as §1
[3] = Aqueous kinetic solubility of the compound in pH 7.4 PBS buffer; type: physicochemical
Cytochrome P450 2C9 = Cytochrome P450 2C9 (Homo sapiens, UniProt P11712); test: Inhibition of CYP2C9 (unknown origin)
Cytochrome P450 2C9, sequence (P11712 whole entry): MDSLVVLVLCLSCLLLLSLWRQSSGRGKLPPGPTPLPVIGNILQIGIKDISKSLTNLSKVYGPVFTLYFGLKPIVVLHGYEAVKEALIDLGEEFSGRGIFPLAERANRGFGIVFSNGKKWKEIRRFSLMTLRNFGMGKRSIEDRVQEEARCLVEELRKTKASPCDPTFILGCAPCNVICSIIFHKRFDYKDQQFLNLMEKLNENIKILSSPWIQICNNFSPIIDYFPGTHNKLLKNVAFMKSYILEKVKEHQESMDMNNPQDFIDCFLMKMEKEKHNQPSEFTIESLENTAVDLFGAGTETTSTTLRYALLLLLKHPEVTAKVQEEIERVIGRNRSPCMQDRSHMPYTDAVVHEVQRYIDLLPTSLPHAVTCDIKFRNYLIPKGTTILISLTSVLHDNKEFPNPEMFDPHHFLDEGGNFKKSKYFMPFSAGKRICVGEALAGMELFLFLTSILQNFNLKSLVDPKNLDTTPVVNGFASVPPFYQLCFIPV

Cytochrome P450 2C19 = Cytochrome P450 2C19 (Homo sapiens, UniProt P33261); test: Inhibition of CYP2C19 (unknown origin)
Cytochrome P450 2C19, sequence (P33261 whole entry): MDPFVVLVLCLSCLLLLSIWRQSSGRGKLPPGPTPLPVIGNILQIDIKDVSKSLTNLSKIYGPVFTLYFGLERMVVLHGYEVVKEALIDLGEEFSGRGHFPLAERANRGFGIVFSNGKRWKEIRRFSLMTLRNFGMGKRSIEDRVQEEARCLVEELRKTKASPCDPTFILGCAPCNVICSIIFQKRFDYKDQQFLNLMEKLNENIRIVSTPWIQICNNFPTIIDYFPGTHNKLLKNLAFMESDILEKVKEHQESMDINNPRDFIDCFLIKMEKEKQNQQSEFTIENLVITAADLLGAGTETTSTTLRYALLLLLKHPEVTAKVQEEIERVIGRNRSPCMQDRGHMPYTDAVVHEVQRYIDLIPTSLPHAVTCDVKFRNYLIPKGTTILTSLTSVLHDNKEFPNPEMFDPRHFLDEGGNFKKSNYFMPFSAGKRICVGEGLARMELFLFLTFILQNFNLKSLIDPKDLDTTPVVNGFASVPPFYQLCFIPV

Cytochrome P450 2D6 = Cytochrome P450 2D6 (Homo sapiens, UniProt P10635); test: Inhibition of CYP2D6 (unknown origin)
Cytochrome P450 2D6, sequence (P10635 whole entry): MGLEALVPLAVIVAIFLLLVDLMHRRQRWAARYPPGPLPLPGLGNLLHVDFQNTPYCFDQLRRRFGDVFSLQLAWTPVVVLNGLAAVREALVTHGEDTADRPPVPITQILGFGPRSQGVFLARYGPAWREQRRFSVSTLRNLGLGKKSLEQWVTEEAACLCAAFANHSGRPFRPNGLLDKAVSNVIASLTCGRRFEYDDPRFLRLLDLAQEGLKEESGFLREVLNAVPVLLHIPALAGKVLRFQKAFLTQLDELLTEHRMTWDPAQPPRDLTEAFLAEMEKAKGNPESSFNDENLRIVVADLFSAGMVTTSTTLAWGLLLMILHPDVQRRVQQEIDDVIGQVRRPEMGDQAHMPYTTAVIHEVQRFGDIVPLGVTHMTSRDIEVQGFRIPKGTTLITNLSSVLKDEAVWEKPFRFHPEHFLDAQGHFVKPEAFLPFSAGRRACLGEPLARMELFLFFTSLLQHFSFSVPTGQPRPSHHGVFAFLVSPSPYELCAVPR

Cytochrome P450 3A4 = Cytochrome P450 3A4 (Homo sapiens, UniProt P08684); test: Inhibition of CYP3A4 (unknown origin)
Cytochrome P450 3A4, sequence (P08684 whole entry): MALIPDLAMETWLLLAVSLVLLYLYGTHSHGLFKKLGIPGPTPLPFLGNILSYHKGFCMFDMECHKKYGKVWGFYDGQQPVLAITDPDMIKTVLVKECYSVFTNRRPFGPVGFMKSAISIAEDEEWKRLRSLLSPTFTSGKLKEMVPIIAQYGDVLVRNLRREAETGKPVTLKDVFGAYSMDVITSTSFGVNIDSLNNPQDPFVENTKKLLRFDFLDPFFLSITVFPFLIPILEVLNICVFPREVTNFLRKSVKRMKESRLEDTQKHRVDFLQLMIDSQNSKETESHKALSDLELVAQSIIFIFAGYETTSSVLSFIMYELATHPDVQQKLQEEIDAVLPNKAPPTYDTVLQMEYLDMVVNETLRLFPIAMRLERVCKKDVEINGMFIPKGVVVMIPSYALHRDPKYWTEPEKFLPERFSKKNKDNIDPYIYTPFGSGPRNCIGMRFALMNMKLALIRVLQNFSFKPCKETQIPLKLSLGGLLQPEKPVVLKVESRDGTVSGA

[4] = target: T1, Retinol-binding protein 4 (Homo sapiens, UniProt P02753)
[5] = target: T1, Retinol-binding protein 4; remark: listed apart in the source
[6] = Cmax in Sprague-Dawley rat plasma at 0.5 mg/kg, iv; type: ADME, organism-based; set-up: dose 0.5 mg/kg, route intravenous
Procedure, shortened: (§2)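 Groups of three drug-naive adult male Sprague-Dawley rats. Dosing was iv at 0.5 mg/kg once on day 0, or po at 5 mg/kg once on day 0 or once daily from day 0 to day 6. Cmax is the maximum observed plasma concentration. Pre-dose plasma was also sampled on day 6, and urine was collected 0–48 h after iv dosing.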

[7] = Cmax in Sprague-Dawley rat plasma at 5 mg/kg, po; type: ADME, organism-based; set-up: dose 5 mg/kg, route oral; procedure, shortened: as §2
[8] = Apparent half-life of the terminal phase of elimination in Sprague-Dawley rat plasma at 0.5 mg/kg, iv; type: ADME, organism-based; set-up: dose 0.5 mg/kg, route intravenous; details: read-out: betat1/2(app) (converted)
Procedure, shortened: (§3)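 Three drug-naive adult male Sprague-Dawley rats per group, given a single iv dose on day 0. Compound was measured in plasma over time. Parameters were derived from the plasma concentration–time curve: terminal-phase half-life, total body clearance, and steady-state volume of distribution. Urine was also collected from 0 to 48 h.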

[9] = Apparent half-life of the terminal phase of elimination in Sprague-Dawley rat plasma at 5 mg/kg, po; type: ADME, organism-based; set-up: dose 5 mg/kg, route oral; details: read-out: betat1/2(app) (converted)
Procedure, shortened: (§4)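 Adult male Sprague-Dawley rats, drug-naive, three per group. Plasma levels gave the terminal-phase half-life. Bioavailability F = (AUCINF po × dose iv) ÷ (AUCINF iv × dose po), using a 0.5 mg/kg iv reference group.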

[10] = AUClast in Sprague-Dawley rat plasma at 0.5 mg/kg, iv; type: ADME, organism-based; set-up: time 0 - last, dose 0.5 mg/kg, route intravenous
Procedure, shortened: (§5)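 Single intravenous dose of 0.5 mg/kg given on day 0 to a group of three drug-naive adult male Sprague-Dawley rats. Compound was measured in plasma over time, and urine was collected from 0 to 48 h. AUClast runs from 0 to the last quantifiable time point; AUC(0–inf) is extrapolated to infinity. Values are group means.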

[11] = AUClast in Sprague-Dawley rat plasma at 5 mg/kg, po; type: ADME, organism-based; set-up: time 0 - last, dose 5 mg/kg, route oral
Procedure, shortened: (§6)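 Oral dosing at 5 mg/kg in groups of three drug-naive adult male Sprague-Dawley rats, given either once on day 0 or once daily from day 0 to day 6. Plasma was sampled after the day 0 or day 6 dose. AUClast runs from 0 to the last quantifiable point; AUC(0–inf) is extrapolated to infinity. Values are means.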

[12] = AUC (0 to infinity) in Sprague-Dawley rat plasma at 0.5 mg/kg, iv; type: ADME, organism-based; set-up: time infinity, dose 0.5 mg/kg, route intravenous; procedure, shortened: as §5
[13] = AUC (0 to infinity) in Sprague-Dawley rat plasma at 5 mg/kg, po; type: ADME, organism-based; set-up: time infinity, dose 5 mg/kg, route oral; procedure, shortened: as §6
[14] = Clearance in Sprague-Dawley rat plasma at 0.5 mg/kg, iv; type: ADME, organism-based; set-up: dose 0.5 mg/kg, route intravenous; procedure, shortened: as §3
[15] = Volume of distribution at steady state in Sprague-Dawley rat plasma at 0.5 mg/kg, iv; type: ADME, organism-based; set-up: dose 0.5 mg/kg, route intravenous; details: read-out: Vdss; procedure, shortened: as §3
[16] = Oral bioavailability in Sprague-Dawley rat plasma at 5 mg/kg; type: ADME, organism-based; procedure, shortened: as §4
in vivo [17] = details: Sprague-Dawley, rat, plasma, iv, 0.5 mg/kg
in vivo [18] = details: Sprague-Dawley, rat, plasma, po, 5 mg/kg

| Structure (SMILES) | Stability (Liver microsome [1]) [%] | Stability (Liver microsome [2]) [%] | Kinetic_solubility [3] [µM] | IC50 [4] [µM] | IC50 [5] [µM] | other results |
| --- | --- | --- | --- | --- | --- | --- |
| O=C(O)c1cnncc1NC(=O)N1C[C@H]2C[C@@H](c3ccccc3C(F)(F)F)C[C@H]2C1 | 97 | 61 | > 100 | 0.024 | 0.121 | IC50 (Cytochrome P450 2C9): 17 µM; IC50 (Cytochrome P450 2C19): 6 µM; IC50 (Cytochrome P450 2D6): > 100 µM; IC50 (Cytochrome P450 3A4): 12 µM |
| O=C(O)c1ccccc1NC(=O)N1CCc2ccccc2CC1 | – | – | – | > 3 | – | – |
| CS(=O)(=O)NC(=O)c1ccccc1NC(=O)N1CCC(c2ccccc2C(F)(F)F)CC1 | – | – | – | 0.298 | – | – |
| C[C@@H](NC(=O)N1C[C@H]2C[C@@H](c3ccccc3C(F)(F)F)C[C@H]2C1)C(=O)O | – | – | – | > 3 | – | – |
| O=C(O)c1ccccc1NC(=O)N1C[C@@H]2[C@H](C1)[C@@H]2c1ccccc1C(F)(F)F | – | – | – | > 3 | – | – |
| O=C(O)c1ccccc1NC(=O)N1CC(Oc2ccccc2C(F)(F)F)C1 | – | – | – | 1.44 | – | – |
| O=C(O)c1cc(Cl)ccc1NC(=O)N1C[C@H]2C[C@@H](c3ccccc3C(F)(F)F)C[C@H]2C1 | 89 | 87 | 60 | […] | – | – |
| C[C@H](NC(=O)N1C[C@H]2C[C@@H](c3ccccc3C(F)(F)F)C[C@H]2C1)C(=O)O | – | – | – | 1.48 | – | – |
| O=C(O)c1ccccc1NC(=O)N1CC2(C1)CN(c1ccccc1C(F)(F)F)C2 | – | – | – | > 3 | – | – |
| Cc1cc(NC(=O)N2C[C@H]3C[C@@H](c4ccccc4C(F)(F)F)C[C@H]3C2)c(C(=O)O)cn1 | 71 | 76 | 93 | – | – | IC50 (Cytochrome P450 2C9): 1 µM; IC50 (Cytochrome P450 2C19): 12 µM; IC50 (Cytochrome P450 2D6): > 100 µM; IC50 (Cytochrome P450 3A4): 1.1 µM |
| O=C(O)CC(=O)N1CCC(c2ccccc2C(F)(F)F)CC1 | – | – | – | 1.47 | – | – |
| CS(=O)(=O)c1ccc(NC(=O)N2C[C@H]3C[C@@H](c4ccccc4C(F)(F)F)C[C@H]3C2)c(C(=O)O)c1 | 100 | 100 | > 100 | 0.163 | 1.55 | IC50 (Cytochrome P450 2C9): 8.7 µM; IC50 (Cytochrome P450 2C19): 32 µM; IC50 (Cytochrome P450 2D6): > 100 µM; IC50 (Cytochrome P450 3A4): 42 µM |
| O=C(NS(=O)(=O)c1ccccc1)c1ccccc1NC(=O)N1CCC(c2ccccc2C(F)(F)F)CC1 | – | – | – | > 3 | – | – |
| O=C(O)c1ccccc1NC(=O)N1C[C@H]2C[C@H](c3ccccc3C(F)(F)F)C[C@H]2C1 | – | – | – | > 3 | – | – |
| COc1ccc(NC(=O)N2C[C@H]3C[C@@H](c4ccccc4C(F)(F)F)C[C@H]3C2)c(C(=O)O)c1 | 89 | 72 | 34 | 0.17 | – | IC50 (Cytochrome P450 2C9): 13 µM; IC50 (Cytochrome P450 2C19): 75 µM; IC50 (Cytochrome P450 2D6): > 100 µM; IC50 (Cytochrome P450 3A4): 8 µM |
| O=C(O)c1ccccc1NC(=O)N1CCC2(CCc3ccccc32)CC1 | – | – | – | 3.76 | – | – |
| O=C(O)c1ccccc1NC(=O)N1C[C@H]2C[C@@H](c3ccccc3C(F)(F)F)C[C@H]2C1 | 100 | 75 | 55 | 0.0727 | 0.294 | IC50 (Cytochrome P450 2C9): 0.34 µM; IC50 (Cytochrome P450 2C19): 29 µM; IC50 (Cytochrome P450 2D6): > 100 µM; IC50 (Cytochrome P450 3A4): 28 µM; Cmax [6]: 2940 ng/mL; Cmax [7]: 7830 ng/mL; half-life [8]: 10.3 h; half-life [9]: 7.6 h; AUC(0-t) [10]: 13200 ng·h/mL; AUC(0-t) [11]: 62100 ng·h/mL; AUC(0-inf) [12]: 14300 ng·h/mL; AUC(0-inf) [13]: 63000 ng·h/mL; clearance [14]: 0.588 mL/min/kg; Vd [15]: 0.523 L/kg; bioavailability [16]: 44%; Tmax (in vivo [17]): 4.98 min; Tmax (in vivo [18]): 0.33 h |

| Structure (SMILES) | Stability (Liver microsome [1]) [%] | Stability (Liver microsome [2]) [%] | Kinetic_solubility [3] [µM] | IC50 [4] [µM] | IC50 [5] [µM] | other results |
| --- | --- | --- | --- | --- | --- | --- |
| O=C(O)c1ccccc1NC(=O)N1CCC(c2ccccc2C(F)(F)F)CC1 | 3 | 85 | 57 | – | – | IC50 (Cytochrome P450 2C9): > 100 µM; IC50 (Cytochrome P450 2C19): 52 µM; IC50 (Cytochrome P450 2D6): 100 µM |
| O=C(O)C1CCCN1C(=O)N1CCC(c2ccccc2C(F)(F)F)CC1 (racemic) | – | – | – | > 3 | – | – |
| O=C(NS(=O)(=O)C1CC1)c1ccccc1NC(=O)N1CCC(c2ccccc2C(F)(F)F)CC1 | – | – | – | 0.244 | 5.31 | – |
| O=C(O)CCC(=O)N1CCC(c2ccccc2C(F)(F)F)CC1 | – | – | – | > 3 | – | – |
| CN(CCOc1ccccc1C(F)(F)F)C(=O)Nc1ccccc1C(=O)O | – | – | – | 1.9 | 2.65 | – |
| O=C(O)[C@@H](NC(=O)N1C[C@H]2C[C@@H](c3ccccc3C(F)(F)F)C[C@H]2C1)c1ccccc1 | – | – | – | 0.124 | 0.829 | – |
| CN(CCOc1ccc(Cl)cc1C(C)(C)C)C(=O)Nc1ccccc1C(=O)O | – | – | – | > 3 | – | – |
| O=C(O)[C@H](NC(=O)N1C[C@H]2C[C@@H](c3ccccc3C(F)(F)F)C[C@H]2C1)c1ccccc1 | – | – | – | 1.32 | 8.34 | – |
| CN(CCOc1ccc(F)cc1C(C)(C)C)C(=O)Nc1ccccc1C(=O)O | 3.2 | – | – | 0.141 | – | – |
| O=C(O)c1cnccc1NC(=O)N1C[C@H]2C[C@@H](c3ccccc3C(F)(F)F)C[C@H]2C1 | 81 | 82 | 29 | 0.0187 | 0.179 | IC50 (Cytochrome P450 2C9): 5.6 µM; IC50 (Cytochrome P450 2C19): 2.1 µM; IC50 (Cytochrome P450 2D6): > 100 µM; IC50 (Cytochrome P450 3A4): < 0.046 µM |
| O=C(O)c1ccccc1NC(=O)N1C[C@@H]2[C@H](C1)[C@H]2c1ccccc1C(F)(F)F | – | – | – | > 3 | – | – |
| O=C(O)c1cc(F)ccc1NC(=O)N1C[C@H]2C[C@@H](c3ccccc3C(F)(F)F)C[C@H]2C1 | 57 | 100 | 55 | 0.0888 | 0.285 | IC50 (Cytochrome P450 2C9): 0.33 µM; IC50 (Cytochrome P450 2C19): 31 µM; IC50 (Cytochrome P450 2D6): > 100 µM; IC50 (Cytochrome P450 3A4): 53 µM |
| O=C(O)c1cccnc1NC(=O)N1C[C@H]2C[C@@H](c3ccccc3C(F)(F)F)C[C@H]2C1 | 83 | 81 | 82 | > 3 | – | IC50 (Cytochrome P450 2C9): 27 µM; IC50 (Cytochrome P450 2C19): 33 µM; IC50 (Cytochrome P450 2D6): > 100 µM; IC50 (Cytochrome P450 3A4): > 100 µM |
| O=C(O)C(=O)N1CCC(c2ccccc2C(F)(F)F)CC1 | – | – | – | 0.234 | 3.13 | – |
| CN(CCOc1ccccc1C(C)(C)C)C(=O)Nc1ccccc1C(=O)O | 1.1 | – | – | – | – | – |
| O=C(O)c1ccccc1NC(=O)N1CC(c2ccccc2C(F)(F)F)C1 | – | – | – | > 3 | 8.38 | – |

Reference: ChEMBL document CHEMBL3351344 (J Med Chem, 2014)
